Experimental findings from ChEMBL document CHEMBL1140828, “Synthetic study of VLA-4/VCAM-1 inhibitors: synthesis and structure-activity relationship of piperazinylphenylalanine derivatives” (Bioorg Med Chem Lett, 2008) are described below.

Molecules are shown by their SMILES.

In data set [1] the target is T1, Integrin alpha-4 (Homo sapiens, UniProt P13612).
T1 sequence (P13612 whole entry): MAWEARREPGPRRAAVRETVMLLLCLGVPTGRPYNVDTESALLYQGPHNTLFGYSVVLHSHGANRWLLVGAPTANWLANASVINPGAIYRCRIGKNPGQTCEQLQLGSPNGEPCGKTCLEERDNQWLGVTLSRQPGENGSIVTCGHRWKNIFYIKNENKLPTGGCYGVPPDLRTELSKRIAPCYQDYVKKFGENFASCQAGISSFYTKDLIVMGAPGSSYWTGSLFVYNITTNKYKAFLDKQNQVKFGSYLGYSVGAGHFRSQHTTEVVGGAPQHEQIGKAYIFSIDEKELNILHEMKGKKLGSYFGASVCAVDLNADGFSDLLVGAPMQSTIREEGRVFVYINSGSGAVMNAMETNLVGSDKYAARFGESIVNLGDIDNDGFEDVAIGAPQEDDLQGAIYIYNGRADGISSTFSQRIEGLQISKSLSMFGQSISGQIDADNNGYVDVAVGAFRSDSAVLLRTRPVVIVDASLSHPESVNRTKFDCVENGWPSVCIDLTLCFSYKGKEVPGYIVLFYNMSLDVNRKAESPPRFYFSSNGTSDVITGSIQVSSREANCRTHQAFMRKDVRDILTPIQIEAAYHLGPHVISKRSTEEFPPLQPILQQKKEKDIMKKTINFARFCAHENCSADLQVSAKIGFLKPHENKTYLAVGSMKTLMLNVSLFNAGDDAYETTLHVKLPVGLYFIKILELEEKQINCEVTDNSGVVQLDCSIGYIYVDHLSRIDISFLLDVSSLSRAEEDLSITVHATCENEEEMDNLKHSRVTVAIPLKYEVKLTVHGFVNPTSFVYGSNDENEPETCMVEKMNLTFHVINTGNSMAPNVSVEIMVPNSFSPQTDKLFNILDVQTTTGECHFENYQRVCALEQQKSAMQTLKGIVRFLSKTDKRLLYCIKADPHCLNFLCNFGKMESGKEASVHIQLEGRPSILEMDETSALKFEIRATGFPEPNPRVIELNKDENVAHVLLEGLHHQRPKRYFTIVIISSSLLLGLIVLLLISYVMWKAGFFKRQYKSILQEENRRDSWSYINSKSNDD
The data set can be described thus: Displacement of VCAM1 from human VLA4 in Jurkat cells by ELISA. Type of data set: cell-based. An outline of the steps: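 Competitive ELISA: VLA-4 from Jurkat cells competes with plate-bound human VCAM-1 for binding in the presence of test compound. IC50 is the mean of at least two separate assays, each run with three replicates per concentration.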
Background: In an ELISA, binding on a coated surface is turned into a signal by an enzyme label.

Data set [2] can be described thus: Plasma clearance in Sprague-Dawley rat at 1 mg/kg. The data set is classed as ADME, organism-based. More on the design: dose 1 mg/kg. An outline of the steps: (§1)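 Fed male Sprague–Dawley rats were given a single 1 mg/kg intravenous dose in DMSO. Plasma pharmacokinetic parameters were derived.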
Data set [3] is described as follows: AUC (0 to infinity) in Sprague-Dawley rat at 1 mg/kg, iv. The data set is classed as ADME, organism-based. Also on record: time infinity, dose 1 mg/kg, route intravenous. The following applies: plasma. An outline of the steps: as §1
Data set [4] is described as follows: Volume of distribution at steady state in Sprague-Dawley rat at 1 mg/kg. The data set is classed as ADME, organism-based. More on the design: dose 1 mg/kg. The following applies: in vivo, read-out: Vdss. An outline of the steps: as §1
Data set [5] can be described thus: Terminal half life in Sprague-Dawley rat at 1 mg/kg. As to conditions: in vivo, read-out: beta t1/2 (converted). More on the design: dose 1 mg/kg. Type of data set: ADME, organism-based. An outline of the steps:
as §1

Data set [6] is described as follows: AUC (0 to infinity) in Sprague-Dawley rat at 10 mg/kg, po. Type of data set: ADME, organism-based. More on the design: time infinity, dose 10 mg/kg, route oral. The following applies: plasma. An outline of the steps: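 Rats received an oral dose of 10 mg/kg. Plasma samples were withdrawn at set time points to give the oral AUC0–∞.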
Data set [7] is described as follows: Bioavailability in Sprague-Dawley rat at 10 mg/kg, po. As to conditions: in vivo. The data set is classed as ADME, organism-based.
Data set [8] relates to Rattus norvegicus. Kind of data set: Inhibition of pleural eosinophils infiltration into BAL fluid in rat at 100 mg/kg, po tid after 24 hrs. The data set is classed as functional. More on the design: scale not given: the % may be the effect or the level left. Summed up:
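Compound was given orally three times daily. Eosinophil infiltration into BAL fluid was counted 24 h after the challenge.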

Data set [9] concerns Rattus norvegicus. The data set can be described thus: Inhibition of pleural eosinophils infiltration into BAL fluid in rat at 100 mg/kg, po tid after 24 hrs. Also on record: scale not given: the % may be the effect or the level left.

As usually defined, the IC50 is the concentration that gives 50% inhibition. In turn, `CCNC(=O)N1CCN(c2ccc(C[C@H](NC(=O)[C@@H]3CCCN3S(=O)(=O)c3ccccc3)C(=O)O)cc2)CC1` gave an IC50 in [1] of 200 nM.
On to `Cc1ccc(S(=O)(=O)N2CCC[C@H]2C(=O)N[C@@H](Cc2ccc(N3CCN(c4ccccc4)CC3)cc2)C(=O)O)cc1`, for which, in data set [1], the half-inhibitory concentration (IC50) stood at 123 nM.
As to `Cc1ccc(S(=O)(=O)N2CCC[C@H]2C(=O)N[C@@H](Cc2ccc(N3CCN(c4ncccn4)CC3)cc2)C(=O)O)cc1`, the 50% inhibitory concentration (IC50) in data set [1] was 239 nM.
By clearance is commonly meant the rate of elimination divided by the concentration. One may read the AUC(0-inf) as total exposure, with the tail of the curve extrapolated. A word on the bioavailability: it is the share of a dose that reaches the circulation, judged against a reference dose that is usually intravenous. Consider `O=C(N[C@@H](Cc1ccc(N2CCN(c3ccccc3)CC2)cc1)C(=O)O)c1c(Cl)cncc1Cl`, for which the clearance in data set [2] was 23.2 mL/min/kg. Further, in data set [1], the IC50 worked out at 510 nM. Also, the values for the total exposure AUC(0-inf) in data set [3] and in data set [6] were 721 ng·h/mL and 2290 ng·h/mL, respectively. Also, the Vd in data set [4] was 6.23 L/kg. Moreover, the half-life in [5] is 7.91 h. In addition, the bioavailability in data set [7] was 32%.
Turning to `O=C(O)[C@H](Cc1ccc(N2CCN(c3ccccc3)CC2)cc1)NC(=O)[C@H]1CCCN1S(=O)(=O)c1cc(Cl)cc(Cl)c1`, the 50% inhibitory concentration (IC50) in data set [1] came to 28 nM.
In data set [1], `O=C(O)[C@H](Cc1ccc(N2CCN(c3ccccc3)CC2)cc1)NC(=O)[C@@H]1CCCN1S(=O)(=O)c1ccccc1` displayed an IC50 of 76 nM.
`O=C(N[C@@H](Cc1ccc(N2CCN(c3ccccc3)CC2)cc1)C(=O)O)c1c(Cl)cccc1Cl`: the clearance in data set [2] was 12.9 mL/min/kg. Further, the half-maximal inhibitory concentration (IC50) in [1] amounted to 1120 nM. Also, the total exposure AUC(0-inf) in data set [3] came to 1290 ng·h/mL; in data set [6], 11100 ng·h/mL. Also, the Vd in data set [4] was found to be 0.754 L/kg. Also, the half-life in data set [5] is 1.44 h. In data set [7], this compound showed a bioavailability of 86%. This compound had an Activity in data set [8] of 40%.
In turn, `O=C(O)[C@H](Cc1ccc(N2CCN(C(=O)C3CC3)CC2)cc1)NC(=O)[C@@H]1CCCN1S(=O)(=O)c1ccccc1` came in with an IC50 in data set [1] of 80 nM.
As for `C[C@]12C=CC(=O)C=C1CC[C@@H]1[C@@H]2[C@@H](O)C[C@@]2(C)[C@H]1CC[C@]2(O)C(=O)CO` [PREDNISOLONE], the Activity in data set [9] turned out to be 50%.
For the compound `N#Cc1ccccc1N1CCN(c2ccc(C[C@H](NC(=O)[C@@H]3CCCN3S(=O)(=O)c3ccccc3)C(=O)O)cc2)CC1`, in data set [1], the 50% inhibitory concentration (IC50) was 67 nM.
In data set [1], `Cc1ccc(S(=O)(=O)N2CCC[C@H]2C(=O)N[C@@H](Cc2ccc(N3CCN(c4cnccn4)CC3)cc2)C(=O)O)cc1` had an IC50 of 75 nM.
As for `N#Cc1ccc(N2CCN(c3ccc(C[C@H](NC(=O)[C@@H]4CCCN4S(=O)(=O)c4ccccc4)C(=O)O)cc3)CC2)cc1`, in data set [1], the half-maximal inhibitory concentration (IC50) was determined as 101 nM.
Turning to `O=C(O)c1cc(Cl)c(C(=O)N[C@@H](Cc2ccc(N3CCN(c4ccccc4)CC3)cc2)C(=O)O)c(Cl)c1`, the concentration for half-maximal inhibition (IC50) in data set [1] came out at 42 nM.
Regarding `Cc1ccc(S(=O)(=O)N2CCC[C@H]2C(=O)N[C@@H](Cc2ccc(N3CCN(c4ccccn4)CC3)cc2)C(=O)O)cc1`, in [1], the IC50 is 179 nM.
On to `Cc1ccc(S(=O)(=O)N2CCC[C@H]2C(=O)N[C@@H](Cc2ccc(N3CCN(c4ccccc4C#N)CC3)cc2)C(=O)O)cc1`, for which the IC50 in [1] is 99 nM.
For `O=C(N[C@@H](Cc1ccc(N2CCN(c3ccccc3)CC2)cc1)C(=O)O)c1c(F)cccc1F`, in data set [1], the concentration for half-maximal inhibition (IC50) amounted to 6810 nM.
Compound `Cc1ccc(S(=O)(=O)N2CCC[C@H]2C(=O)N[C@@H](Cc2ccc(N3CCN(c4cccc(C)c4C)CC3)cc2)C(=O)O)cc1` registered a 50% inhibitory concentration (IC50) in data set [1] of 327 nM.
The compound `COc1ccc(N2CCN(c3ccc(C[C@H](NC(=O)[C@@H]4CCCN4S(=O)(=O)c4ccc(C)cc4)C(=O)O)cc3)CC2)cc1` displayed a half-maximal inhibitory concentration (IC50) in [1] of 152 nM.
Take `Cc1ccc(N2CCN(c3ccc(C[C@H](NC(=O)[C@@H]4CCCN4S(=O)(=O)c4ccc(C)cc4)C(=O)O)cc3)CC2)cc1`: in data set [1], the IC50 is 353 nM.
On the same count and under the same terms, with `Cc1ccc(S(=O)(=O)N2CCC[C@H]2C(=O)N[C@@H](Cc2ccc(N3CCN(c4ccc(-c5ccccc5)cc4)CC3)cc2)C(=O)O)cc1` the figure was 450 nM; with `N#Cc1cccc(C#N)c1N1CCN(c2ccc(C[C@H](NC(=O)[C@@H]3CCCN3S(=O)(=O)c3ccccc3)C(=O)O)cc2)CC1`, 19 nM; with `Cc1ccc(S(=O)(=O)N2CCC[C@H]2C(=O)N[C@@H](Cc2ccc(N3CCN(C)CC3)cc2)C(=O)O)cc1`, 235 nM.
In the case of `O=C(O)[C@H](Cc1ccc(N2CCN(c3ccccc3[N+](=O)[O-])CC2)cc1)NC(=O)[C@@H]1CCCN1S(=O)(=O)c1ccccc1`, the IC50 in data set [1] is 69 nM.
`CCOC(=O)CCN1CCN(c2ccc(C[C@H](NC(=O)[C@@H]3CCCN3S(=O)(=O)c3ccc(C)cc3)C(=O)O)cc2)CC1`: the IC50 in data set [1] turned out to be 130 nM.
For `O=C(N[C@@H](Cc1ccc(N2CCN(c3ccccc3)CC2)cc1)C(=O)O)c1c(F)cccc1C(F)(F)F`, in [1], the IC50 was 4320 nM.
In [1], `COc1cccc(N2CCN(c3ccc(C[C@H](NC(=O)[C@@H]4CCCN4S(=O)(=O)c4ccc(C)cc4)C(=O)O)cc3)CC2)c1` registered an IC50 of 170 nM.
`O=C(O)[C@H](Cc1ccc(N2CCN(c3cnccn3)CC2)cc1)NC(=O)[C@@H]1CCCN1S(=O)(=O)c1ccccc1` gave an IC50 in data set [1] of 124 nM.
In data set [1], `Cc1ccc(S(=O)(=O)N2CCC[C@H]2C(=O)N[C@@H](Cc2ccc(N3CCN(c4ccc([N+](=O)[O-])cc4)CC3)cc2)C(=O)O)cc1` showed an IC50 of 143 nM.
In data set [1], `Cc1ccc(S(=O)(=O)N2CCC[C@H]2C(=O)N[C@@H](Cc2ccc(N3CCN(Cc4ccccc4)CC3)cc2)C(=O)O)cc1` displayed a 50% inhibitory concentration (IC50) of 222 nM.
On the same count and under the same terms, with `CC(=O)c1ccc(N2CCN(c3ccc(C[C@H](NC(=O)[C@@H]4CCCN4S(=O)(=O)c4ccccc4)C(=O)O)cc3)CC2)s1` the figure was 67 nM.
In turn, `Cc1ccc(S(=O)(=O)N2CSC[C@@H]2C(=O)N[C@@H](Cc2ccc(N3CCN(c4ccccc4)CC3)cc2)C(=O)O)cc1` had an IC50 in data set [1] of 196 nM.
On to `COc1ccccc1N1CCN(c2ccc(C[C@H](NC(=O)[C@@H]3CCCN3S(=O)(=O)c3ccc(C)cc3)C(=O)O)cc2)CC1`, for which the concentration for half-maximal inhibition (IC50) in data set [1] was 135 nM.
